High-throughput results as filed in PubChem BioAssay.
The list is not random: actives were taken first. Their share in the collection is about 3.5%.
MrgX1 antagonist: human MrgX1 receptor antagonism, primary screen | B-score at 10 µM | 1.3% of 310,000 active | MRGX1-HEK293 calcium flux, Fluo-4, BAM8-22 antagonism; hits give low values | AID 588676;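 active = calcium-response B-score plate-corrected more than 3 library SD below zero, starting fluorescence within 5 deviations, no agonist response on first addition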;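 note: peak minus trough fluorescence over baseline after final BAM8-22 challenge near maximal dose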
Target sequence (Q96LB2 whole entry, looked up): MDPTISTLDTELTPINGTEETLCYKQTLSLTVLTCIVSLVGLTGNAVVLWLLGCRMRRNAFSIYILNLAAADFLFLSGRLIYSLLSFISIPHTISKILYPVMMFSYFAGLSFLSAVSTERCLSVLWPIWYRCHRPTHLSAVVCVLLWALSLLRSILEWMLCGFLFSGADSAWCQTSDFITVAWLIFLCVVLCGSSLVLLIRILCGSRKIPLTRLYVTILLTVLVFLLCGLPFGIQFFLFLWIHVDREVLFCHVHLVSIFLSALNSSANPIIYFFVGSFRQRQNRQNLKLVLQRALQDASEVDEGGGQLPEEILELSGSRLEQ
MrgX1 allo act: allosterically activates human MrgX1 receptor signaling. MrgX1-HEK293, Fluo-4 calcium flux, FDSS; hits give high values. B-score at 10 µM. 0.63% of 310,000 active. AID 588675;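 active = plate-corrected calcium response at least 3 library SD above typical, normal starting fluorescence, not activating the receptor alone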;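 note: compound read alongside a low EC10 to EC30 dose of BAM8-22 agonist; peak minus trough fluorescence over baseline measured at the second addition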
RGS4 inh: inhibitors of human RGS4 | P49798 | HEK293 M3R/RGS4 inducible, Fluo-4 calcium flux; hits give high values; triggered by carbachol at its EC20 | B-score at 10 µM | 0.45% of 310,000 active;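 active = B-score, a plate-corrected calcium signal, over three deviations above library mean, with baseline fluorescence within five deviations of library mean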;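 note: RGS4 expression induced by doxycycline in cells with stable M3 receptor; B-score is computed from the integrated fluorescence ratio over baseline after carbachol; higher B-score means a larger calcium signal and so more RGS4 inhibition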
RGS4 act: RGS4 potentiation or activation; HEK293 M3R/inducible RGS4, carbachol calcium flux Fluo4; hits give low values; B-score at 10 µM; 0.92% of 310,000 active;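 active = B-score of the integrated calcium signal more than 4 SD below the library mean, with starting fluorescence not abnormally high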;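 note: negative B-score means reduced calcium response which marks RGS4 activation or potentiation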
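Assay system: Inducible-RGS4 HEK293 cells carrying M3 receptor | Schedule: Compound preincubation 20 min at room temperature before agonist | Signal: Kinetic calcium fluorescence imaging with Fluo4-AM dye, 2 µM | Read-out basis: B score from integrated fluorescence ratio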
MrgX1 ag: agonists of human MrgX1 receptor; Q96LB2; 0.44% of 310,000 active; MrgX1-HEK293 cells, Fluo-4 calcium fluorescence, agonist mode; hits give high values; B-score at 10 µM;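 active = calcium response B-score plate-corrected fluorescence ratio at least 3 library SD, with starting fluorescence B-score inside 5 SD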
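Material: MrgX1-expressing HEK293 cells; input: 15,000 cells per well; doses: test compound given as first of three sequential additions; schedule: overnight plating before 1 h dye loading; technique: Fluo-4 NW calcium-flux fluorescence, kinetic read; evaluation: baseline-normalised fluorescence change ratio, B-scored; control set: plate-wise positive and negative controls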
MrgX1 antag conf: confirmation of human MrgX1 receptor antagonists; shares compounds with MrgX1 antagonist; MrgX1-HEK293, BAM8-22 calcium flux, Fluo-4; hits give low values; remaining BAM8-22 calcium response % of control (hits give low values), % at 10 µM; 19% of 2,300 active;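 active = remaining agonist calcium response no higher than 100% minus 3 SD of agonist-only control wells, with starting fluorescence near control levels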;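 note: agonist BAM8-22 given at a near maximal EC90 to ECmax level; peak minus minimum fluorescence divided by baseline after agonist addition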
HEK293 Ca flux: activity in parental HEK293 cells lacking MrgX1. shares compounds with MrgX1 antagonist. Fluo-4 calcium fluorescence, FDSS. fluorescence ratio F(max-min)/F0 at 10 µM. 2% of 4,000 active;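 active = duplicate-averaged calcium fluorescence ratio at least three times the standard deviation of buffer wells, a nonspecific response in parental cells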
HEK293 Ca counter: counter-screen for MrgX1 allosteric activators: effect in parental HEK293 cells | fluorescence ratio F(max-min)/F0 at 10 µM | parental HEK293 calcium flux, Fluo-4 fluorescence ratio; hits give high values | shares compounds with MrgX1 antagonist | 0.4% of 4,000 active;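 active = calcium fluorescence ratio, averaged over duplicates, at least 3 SD of the buffer-well ratio, meaning a nonspecific response in receptor-free cells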;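 note: untransfected parental HEK293 lacking MrgX1 used as counterscreen for MrgX1 allosteric activators; fluorescence change taken during the second addition on a kinetic imager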
HEK293 Ca cntr2: activity in parental HEK293 cells lacking MrgX1 receptor; shares compounds with MrgX1 antagonist; Fluo-4 calcium fluorescence (FDSS); hits give high values; fluorescence ratio F(max-min)/F0 at 10 µM; 8.7% of 4,000 active; AID 624115;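 active = calcium fluorescence ratio at least three times the spread of buffer wells, meaning a non-specific response in parental cells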
Starred values were filed as active, the others as inactive; i = inactive; / = not tested or not shown.

SMILES | MrgX1 antagonist | MrgX1 allo act | RGS4 inh | RGS4 act | MrgX1 ag | MrgX1 antag conf | HEK293 Ca flux | HEK293 Ca counter | HEK293 Ca cntr2
O=C(COc1ccc(Cl)cc1)N(c1ccc(Cl)cc1)C1CN2CCC1CC2 (stereo unspecified) | i | i | i | i | i | / | / | / | /
O=C(CN1CCOCC1)c1ccc2cc[nH]c2c1 | i | i | i | i | i | / | / | / | /
CC(C)CCNC(=O)c1c(N)n(Cc2ccc3c(c2)OCO3)c2nc3ccccc3nc12 | i | i | i | i | i | / | / | / | /
CCOC(=O)C(O)(c1ccc(N(C)C(=O)c2ccc(Cl)c(Cl)c2)cc1)C(F)(F)F (stereo unspecified) | i | i | i | i | i | / | / | / | /
COC(=O)C(O)(c1ccc(N(C)C(=O)c2ccc(Cl)c(Cl)c2)cc1)C(F)(F)F (stereo unspecified) | -7.8* | i | i | i | i | i | i | i | i
CSc1ccc(C(=O)C2CCCN(Cc3cc4ccccc4[nH]3)C2)cc1 (stereo unspecified) | -5.1* | i | i | -7.1* | i | 79%* | i | i | i
CC(C)CNC(=O)c1c(N)n(Cc2ccc3c(c2)OCO3)c2nc3ccccc3nc12 | -6* | i | i | i | i | i | i | i | 54*
COc1ccc(C(=O)CN2CCOCC2)cc1F | -5.2* | i | i | i | i | i | i | i | i
